Screens (PubChem)
A selection: hits, their analogues and other compounds. The true share with any hit is near 2.1%.
PP5 primary = PP5 phosphatase inhibitors, primary screen, biochemical, fluorescence | actives 0.18% (n = 320,000) | inhibition, % at 6.7 µM | Serine/threonine-protein phosphatase 5 (Homo sapiens), P53041 | AID 1987, 2009 | purified PP5c, OMFP substrate fluorescence;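 active means inhibition above the campaign's mean inhibition across all tested compounds plus 3 SD, cut at about 9.5% in these data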;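 further: 0% = DMSO only and 100% = 100 µM cantharidin control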
Target sequence (P53041 whole entry, looked up): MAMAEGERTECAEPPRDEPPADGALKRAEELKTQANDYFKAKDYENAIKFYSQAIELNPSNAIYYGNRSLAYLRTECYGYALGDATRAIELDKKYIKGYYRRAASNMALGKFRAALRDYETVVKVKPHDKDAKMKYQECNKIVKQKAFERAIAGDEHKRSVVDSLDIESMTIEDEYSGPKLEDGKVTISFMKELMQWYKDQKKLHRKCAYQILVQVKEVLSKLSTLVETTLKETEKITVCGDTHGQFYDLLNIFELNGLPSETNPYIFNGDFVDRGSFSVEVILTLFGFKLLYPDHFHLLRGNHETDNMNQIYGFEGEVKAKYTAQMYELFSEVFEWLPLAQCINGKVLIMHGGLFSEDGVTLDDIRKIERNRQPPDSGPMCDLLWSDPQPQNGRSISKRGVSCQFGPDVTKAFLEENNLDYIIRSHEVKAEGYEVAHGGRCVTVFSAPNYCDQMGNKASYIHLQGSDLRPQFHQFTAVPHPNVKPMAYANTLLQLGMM
PP1 counter = PP1-alpha phosphatase inhibitors, primary screen, counter-screen for PP5 inhibitor project, biochemical, fluorescence, OMFP substrate, single point; Serine/threonine-protein phosphatase PP1-alpha catalytic subunit (Homo sapiens), P62136; purified PP1alpha; inhibition, % at 6.7 µM; actives 0.9% (n = 320,000);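 active means inhibition above the mean inhibition of all tested compounds plus 3 SD, computed separately for each screening campaign, cut at about 15% in these data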
Apaf-1 inh = inhibitors of human Apaf-1 apoptosome, primary screen, biochemical, DEVD-Rh110 fluorescence, uHTS | Apoptotic protease-activating factor 1 (Homo sapiens), O14727 | reconstituted apoptosome caspase-3 activity | inhibition, % at 20 µM | actives 0.71% (n = 330,000) | AID 489030, 2010; active means inhibition of at least 40% at 20 µM;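 further: plate controls were DMSO wells for no effect and DEVD-CHO caspase inhibitor wells for full effect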
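Material: reconstituted apoptosome with Apaf-1, cytochrome c, caspase-9, procaspase-3, dATP / Buffer or medium: pH 7.5 Hepes buffer with CHAPS, BSA, DTT / Also added: cytochrome c with DEVD-Rh110 / Schedule: compound with Apaf-1, dATP, procaspase-3 30 min, then 50 min reaction, room temperature / Technique: rhodamine 110 fluorescence at Ex 480/Em 540 nm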
TDP2 inh = human TDP2 enzyme inhibitors, primary screen, biochemical, epi absorbance, recombinant enzyme. Tyrosyl-DNA phosphodiesterase 2 (Homo sapiens), O95551. T5PNP hydrolysis, p-nitrophenol absorbance 415 nm. inhibition, % at 12.8 µM. actives 0.34% (n = 370,000). AID 720702, 2013;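 active means inhibition above the mean of all tested compounds plus 3 SD, set per campaign, cut at about 25% in these data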;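 further: 0% = DMSO with enzyme and 100% = buffer with substrate but no TDP2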
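System: recombinant human TDP2 / Amount: 120 nM TDP2 per well / Also added: 5 mM T5PNP chromogenic substrate / Doses: 12.8 µM single point, 1% DMSO / Incubation: 2 h at 37 °C / Detection: p-Nitrophenol epi absorbance / Evaluation: % inhibition relative to enzyme-containing and enzyme-free wells / Repeats: singlicate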
GSTO1 counter = inhibitors of recombinant GSTO1, primary screen, counter-screen for RBBP9 inhibitor project, biochemical, fluorescence polarization. actives 1.1% (n = 300,000). Glutathione S-transferase omega-1 (Homo sapiens), P78417. inhibition, % at 5.96 µM. activity-based probe fluorescence polarization;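 active means inhibition above the campaign mean inhibition plus 3 SD, cut at about 35% in these data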;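 further: 0% = GSTO1-1 with DMSO and 100% = wells lacking GSTO1-1 enzyme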
TDP2 confirm = human TDP2 enzyme inhibitors, retest, confirmation, biochemical, epi absorbance, recombinant enzyme; shares compounds with TDP2 inh; absorbance read-out; inhibition, % at 12.8 µM; actives 22% (n = 1,100); in the data active means inhibition above about 25%;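 further: 0% = vehicle with enzyme and 100% = no enzyme buffer only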
Active calls of the source: *; x = no result given.

SMILES	PP5 primary	PP1 counter	Apaf-1 inh	TDP2 inh	GSTO1 counter	TDP2 confirm
Oc1ccc(/C=N/NC(=S)Nc2cccnc2)c(O)c1O	x	x	x	35*	x	5
COC(=O)C1CN(C(=O)OC(C)(C)C)C2=C1C(=O)CC(C)(C(=O)OC(C)(C)C)C2 (centres undefined)	x	x	x	6	x	x
C=CCOC(=O)N[C@H](c1cccc(OC)c1)[C@H](C)/C=C/CC(=O)OC	x	x	x	0	x	x
Cc1cc(NS(=O)(=O)c2ccc(NC(=O)CSc3nnc(-c4ccccn4)n3Cc3ccco3)cc2)nc(C)n1	x	x	x	-1	x	x
CNC(=S)N/N=C/c1c(Cl)cccc1Cl	1	0	-15	9	6	x
COc1ccc(C(=O)NCC(O)CN2CCOCC2)cc1[N+](=O)[O-] (centres undefined)	2	-3	0	25*	5	-2
CC(=O)c1c(C)oc2ccc(NS(=O)(=O)c3ccc(O)c(C(=O)O)c3)cc12	2	-4	-3	-9	4	x
Cc1ccccc1-n1ncc2c1CC(C)(C)CC2NC(=O)CCn1cncn1 (centres undefined)	x	x	2	82*	x	5
Nc1c2c(=O)[nH]c(O)cc2nn1-c1ccccc1	x	x	x	89*	x	77*
C[C@@H]1[C@H](c2ccccc2)OC(O)([C@H](Cc2ccccc2)NC(=O)OC(C)(C)C)CN1C (some centres undefined)	x	x	x	3	x	x
COc1ccc(CN(CCN2CCOCC2)C(=O)c2ccccc2C)cc1OC	x	x	x	8	x	x
Cn1nc(C(F)(F)F)c(-c2ccc(Br)cc2)c1NC(=O)c1nccnc1C(=O)O	1	1	-8	-4	13	x
COCCCNC(=O)C[C@H]1C[C@@]2(C(=O)OC)C(=C[C@H](C3CCCC3)O[C@@H]2C)N(Cc2cccc3ccccc23)C1=O	x	x	x	-11	x	x
COc1cc2c(C#N)c(N3CCN(C)CC3)nc(N)c2c(N)n1	8	-2	19	12	24	x
N#CCc1cnc2ccccc2n1	1	2	x	28*	36*	22
Cc1cc2nc(-c3ccc(F)cc3)c(CC(C)(C)C)n2c(C)c1Br	x	x	x	-4	x	x
CC1CCN(C2=NC(=O)N(c3ccc(Br)cc3)C(=O)C2)CC1	x	x	x	1	x	x
O=C(Cn1c(-c2cncs2)nc2ccccc21)NCc1cccs1	x	x	x	7	x	x
CCOC(=O)c1c(N)sc2c1CCC(CC)C2 (centres undefined)	1	1	8	6	6	x
O=C(O)C(Cc1c[nH]c2ccccc12)NS(=O)(=O)c1ccc2ccccc2c1 (centres undefined)	0	-2	-8	-4	4	x
Cn1nccc1C(=O)N1CCC(Cc2ccccc2)CC1	2	-4	1	45*	5	3
O=C(O)c1ccc(NC2=C/C(=N/S(=O)(=O)c3cccs3)c3ccccc3C2=O)cc1	x	x	x	60*	x	73*
Nc1cc(S(=O)(=O)O)cc([N+](=O)[O-])c1O	-1	2	-110	50*	0	3
COc1ccccc1NC(=O)COC(=O)c1ccc([N+](=O)[O-])s1	2	2	23	32*	34	24
COc1cccc([C@H]2NC(=O)C/C=C/[C@@H](C)[C@@H](c3cccc(OC)c3)NC(=O)C/C=C/[C@H]2C)c1	x	x	x	3	x	x
SMILES	PP5 primary	PP1 counter	Apaf-1 inh	TDP2 inh	GSTO1 counter	TDP2 confirm
Cc1nn(-c2cccc(Cl)c2)c2c1C(c1cccnc1)C(C#N)=C(N)O2 (centres undefined)	0	3	32	60*	7	7
Cc1cc(C)nc(SCc2nnc(SCC(=O)Nc3nc(-c4ccccc4)cs3)n2C)n1	0	-5	20	8	19	x
C#CCNC(=O)C[C@H]1C[C@@]2(C(=O)OC)C(=C[C@H](C3CCCC3)O[C@@H]2C)N(Cc2ccco2)C1=O	x	x	x	-2	x	x
Cc1[nH][nH]c(=O)c1C(c1c(C)[nH][nH]c1=O)c1cn(Cc2ccccc2Cl)c2ccccc12	x	x	x	55*	x	34*
COc1cccc(N2CC(C(=O)Nc3nnc(SCCC4OCCO4)s3)CC2=O)c1 (centres undefined)	0	1	-3	29*	7	2
CC(C)(C)C(=O)[C@@H]1[C@@H]2C(=O)N(c3ccc4c(c3)OCCO4)C(=O)[C@@H]2C2c3ccccc3C=CN21 (some centres undefined)	-2	9	62*	27*	23	9
CCOC(=O)CNC(=O)N(C)[C@H]1C[C@H]2c3[nH]c4c(-c5cccc(C)c5)cccc4c3CCN2C(=O)[C@H]1[C@H](C)O	x	x	x	-3	x	x
COc1ccc(-n2c(SCC(=O)Nc3cccc4ccccc34)nnc2-c2ccco2)cc1	x	x	x	2	x	x
COC(=O)[C@]12C[C@H](CC(=O)N3CCSCC3)C(=O)N(Cc3ccccc3)C1=C[C@H](C(C)(C)C)O[C@@H]2C	x	x	x	-3	x	x
COc1ccc(CN2CCN(Cc3ccco3)CC2)c(OC)c1	2	0	1	27*	2	6
COc1cc(C2Nc3ccccc3C(=O)N2c2ccccc2)ccc1O (centres undefined)	0	-4	5	29*	0	5
c1coc(-c2nnc3n2N=C(c2ccc4c(c2)OCO4)CS3)c1	x	x	x	7	x	x
Cc1cc(O)c(C=Nc2ccc(N3CCOCC3)cc2)c(C)c1Cl	1	0	3	37*	3	4
C/C(=N\NC(=O)c1cc(C)nc2ccccc12)c1ccco1	0	2	1	-7	5	x
O=C(O)c1ccc(CN2C(=O)CSC2=S)cc1	2	-5	8	-8	-7	x
CC(=O)Oc1ccc(C(=O)NCCc2ccccc2)cc1	-1	-2	-6	4	1	x
O=C(CSc1nnc(COc2ccccc2)n1-c1ccccc1)Nc1ccc2c(c1)OCO2	x	x	x	-4	x	x
CS(=O)(=O)Oc1ccc(Br)c2cccnc12	1	-3	3	-6	-4	x
CCOC(=O)N1CCN(C2=C(NS(=O)(=O)c3ccc(C)cc3)C(=O)c3ccccc3C2=O)CC1	5	4	86*	42*	30	32*
COc1ccc(C)cc1NC(=O)C(NCC(O)c1ccccc1)c1ccccc1 (centres undefined)	1	1	8	26*	-4	9
CCc1nnc(N/N=C/c2cccs2)n1N	-2	-3	0	69*	17	3
Cc1ccc(Cl)cc1NS(=O)(=O)c1cn(C)nc1C	-9	-1	7	25*	-2	11
Cc1[nH]c(=O)nc(SCc2cccc(Cl)c2)c1C#N	1	1	2	-12	6	x
CCCC(=O)Nc1cc(OC)c(NC(=S)Nc2ccc(CC)cc2)cc1OC	x	x	x	26*	x	4
